# Columns and labels:
# [1] = Drug metabolism in human Caco2 cells assessed as compound glucuronidation/sulfation at 100 uM after 48 hrs by HPLC analysis; format: ADME, cell-based; conditions: Caco-2 cells, read-out: Drug metabolism
# Method in brief: (§1)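 Caco-2 grown 21 days in 24-well plates, washed with HBSS/HEPES pH 7.4, then given 100 μM lignan in DMEM in triplicate at 37 °C. Supernatant and cells taken at 0, 2, 4, 6, 12, 24 and 48 h. Samples hydrolysed with H. pomatia β-glucuronidase/sulfatase H-5 (0.66 mg in 0.1 M acetate pH 5.0, 37 °C, 2 h), acetonitrile-precipitated and analysed by HPLC. Conjugate = total minus free, relative to a zero-time control.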
# Caco-2 [2] = experiment: (§2) Apparent permeability across apical to basolateral side in human Caco2 cells after 2 hrs by HPLC analysis; format: ADME, cell-based; conditions: caco-2, 2 h, BLD = below limit of detection
# Method in brief: (§3)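 Caco-2 (passages 41−54, DMEM/10% FBS/1% NEAA) grown 21 days on polyester Transwells (0.4 μm pore). Cells washed with HBSS/10 mM HEPES pH 7.4 and equilibrated 30 min at 37 °C; lignan at 100 μM added to apical or basolateral side, 2 h at 37 °C. Both compartments sampled and quantified by HPLC. Papp = (dQ/dt)/(Am·C0). Integrity checked by TEER and Lucifer yellow. Transport linear to 2 h.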
# Caco-2 [3] = experiment: (§4) Apparent permeability across basolateral to apical side in human Caco2 cells after 2 hrs by HPLC analysis; format: ADME, cell-based; conditions: caco-2, 2 h, BLD = below limit of detection; method in brief: as §3
# [4] = Stability in HBSS after 48 hrs; format: physicochemical; conditions: read-out: Stability
# Method in brief: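 Lignans kept in test medium in wells without cells for up to 48 h. Remaining compound was measured to judge stability.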
# [5] = as §2; format: ADME, cell-based, Caco-2; conditions: Caco-2; method in brief: as §3
# [6] = as §4; format: ADME, cell-based, Caco-2; conditions: Caco-2; method in brief: as §3
# [7] = Activity at Helix pomatia beta-glucuronidase/sulfatase type H-5 in compound-treated human Caco2 cell lysate assessed as formation of glucuronidase/sulfatase-sensitive conjugates at 100 uM after 12 hrs by HPLC analysis; format: ADME, cell-based; conditions: caco-2, 12 h; method in brief: as §1
# [8] = Efflux ratio of permeability from basolateral to apical side over apical to basolateral side in human Caco2 cells after 2 hrs by HPLC analysis; format: ADME, cell-based; conditions: Caco-2
# Method in brief: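 Efflux ratio taken as Papp B→A over Papp A→B. Papp comes from 2 h bidirectional transport of 100 μM lignan across 21-day Caco-2 monolayers on Transwells in HBSS/10 mM HEPES pH 7.4 at 37 °C, with HPLC quantitation of both compartments. TEER and Lucifer yellow used to confirm monolayer integrity.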
"metabolised at 48 h, 100 µM [1]",Papp (Caco-2 [2]),Papp (Caco-2 [3]),remaining at 48 h [4],Papp A→B at 2 h [5],Papp B→A at 2 h [6],Drug metabolism [7],efflux ratio at 2 h [8],Structure (SMILES)
< 3%,BLD,BLD,> 95%,–,–,–,–,COc1cc(C[C@@H](CO[C@@H]2O[C@H](CO)[C@@H](O)[C@H](O)[C@H]2O)[C@H](CO[C@@H]2O[C@H](CO)[C@@H](O)[C@H](O)[C@H]2O)Cc2ccc(O)c(OC)c2)ccc1O
–,–,–,> 95%,13.7 ×10⁻⁶ cm/s,10.6 ×10⁻⁶ cm/s,Active,0.8,O=C1OC[C@H](Cc2cccc(O)c2)[C@H]1Cc1cccc(O)c1 (relative stereo) [ENTEROLACTONE]
–,–,–,> 95%,8 ×10⁻⁶ cm/s,9.5 ×10⁻⁶ cm/s,–,1.2,COc1cc(C[C@@H](CO)[C@H](CO)Cc2ccc(O)c(OC)c2)ccc1O [(+)-SECOISOLARICIRESINOL]
–,–,–,> 95%,7.7 ×10⁻⁶ cm/s,8.9 ×10⁻⁶ cm/s,–,1.2,OC[C@H](Cc1cccc(O)c1)[C@H](CO)Cc1cccc(O)c1 [ENTERODIOL]

# Reference: ChEMBL document CHEMBL3102827, “Permeability and conjugative metabolism of flaxseed lignans by Caco-2 human intestinal cells” (J Nat Prod, 2014)
